ChEMBL document CHEMBL4689842, “EUbOPEN Chemogenomics Library wave 1” (2021)

How the values were obtained:
Format in all cases: toxicity, cell-based
[1] = system: HEK-293T; assay: Multiplex assay against HEK293T; details: human;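 as to Population Tubulin-Different-Phenotype (%): share of the cells with healthy nuclei that show this phenotype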
Summary of the method: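 Tubulin, mitochondrial-mass and membrane-permeability phenotypes are per cents of healthy-nucleus cells. Cells were gated by CellPathfinder machine learning into Hoechst high-intensity objects or normal cells, normal cells into healthy, pyknosed or fragmented nuclei, and pyknosed cells into mitotic or apoptotic. Before that, live cells stained at seeding with Hoechst33342, BioTracker Green Microtubule Cytoskeleton Dye, MitoTracker Red and Annexin V Alexa Fluor 680 were imaged on a CQ1 microscope at 37°C and 5% CO2 after compound addition.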

[2] = system: HEK-293T; assay: Incucyte cell viability with HEK293T; details: human, 10 µM, compound concentration 10 uM; also: filed as whole numbers so only -1 and 0 and 1 occur
[3] = system: Fibroblast; assay: Incucyte cell viability with human fibroblast; details: 10 µM, compound concentration 10 uM; also: filed as whole numbers so only -1 and 0 and 1 occur
[4] = 12 h, 1 µM, compound concentration 1 uM, replicate 1
[5] = 12 h, 1 µM, compound concentration 1 uM, replicate 2
[6] = 12 h, 10 µM, compound concentration 10 uM, replicate 1
[7] = 12 h, 10 µM, compound concentration 10 uM, replicate 2
[8] = 24 h, 1 µM, compound concentration 1 uM, replicate 1
[9] = 24 h, 1 µM, compound concentration 1 uM, replicate 2
[10] = 24 h, 10 µM, compound concentration 10 uM, replicate 1
[11] = 24 h, 10 µM, compound concentration 10 uM, replicate 2
[12] = 6 h, replicate number 1, timepoint 6 hours
[13] = 12 h, replicate number 1, timepoint 12 hours
[14] = 18 h, replicate number 1, timepoint 18 hours
[15] = 24 h, replicate number 1, timepoint 24 hours

In the case of `CC[C@H](Nc1ncnc2[nH]cnc12)c1nc2cccc(F)c2c(=O)n1-c1ccccc1` [IDELALISIB], the “Population Apoptotic (%)” value [1, 4] is reported as 22%, the “Population Fragmented Nuclei (%)” value [1, 4] is reported as 18% and the “Population Healthy Nuclei (%)” value [1, 4] is reported as 46%. For the same compound, the “Population Hoechst High Intensity Objects (%)” value [1, 4] was 14%, the “Population Membrane Permeable-Phenotype (%)” value [1, 4] was 12% and the “Population Mitochondria Different-Phenotype (%)” value [1, 4] was 15%. The “Population Mitotic Cells (%)” value [1, 4] was 77%, the “Population Normal (%)” value [1, 4] was 85% and the “Population Pyknosed Nuclei (%)” value [1, 4] was 34%. The “Population Tubulin-Different-Phenotype (%)” value [1, 4] was 29%, the “Total Cell Count” value [1, 4] was 588 and the “Population Apoptotic (%)” value [1, 5] was 10%. For the same compound, the “Population Fragmented Nuclei (%)” value [1, 5] was 5%, the “Population Healthy Nuclei (%)” value [1, 5] was 85% and the “Population Hoechst High Intensity Objects (%)” value [1, 5] was 3%. The “Population Membrane Permeable-Phenotype (%)” value [1, 5] was 11%, the “Population Mitochondria Different-Phenotype (%)” value [1, 5] was 18% and the “Population Mitotic Cells (%)” value [1, 5] was 89%. For the same compound, the “Population Normal (%)” value [1, 5] was 96%, the “Population Pyknosed Nuclei (%)” value [1, 5] was 9% and the “Population Tubulin-Different-Phenotype (%)” value [1, 5] was 64%. For the same compound, the “Total Cell Count” value [1, 5] was 1315, the “Population Apoptotic (%)” value [1, 6] was 18% and the “Population Fragmented Nuclei (%)” value [1, 6] was 15%. For the same compound, the “Population Healthy Nuclei (%)” value [1, 6] was 60%, the “Population Hoechst High Intensity Objects (%)” value [1, 6] was 9% and the “Population Membrane Permeable-Phenotype (%)” value [1, 6] was 4%. The “Population Mitochondria Different-Phenotype (%)” value [1, 6] was 3%, the “Population Mitotic Cells (%)” value [1, 6] was 81% and the “Population Normal (%)” value [1, 6] was 91%. The “Population Pyknosed Nuclei (%)” value [1, 6] was 23%, the “Population Tubulin-Different-Phenotype (%)” value [1, 6] was 2% and the “Total Cell Count” value [1, 6] was 500. The “Population Apoptotic (%)” value [1, 7] was 8%, the “Population Fragmented Nuclei (%)” value [1, 7] was 8% and the “Population Healthy Nuclei (%)” value [1, 7] was 86%. The “Population Hoechst High Intensity Objects (%)” value [1, 7] was 2%, the “Population Membrane Permeable-Phenotype (%)” value [1, 7] was 1% and the “Population Mitochondria Different-Phenotype (%)” value [1, 7] was 10%. The “Population Mitotic Cells (%)” value [1, 7] was 91%, the “Population Normal (%)” value [1, 7] was 97% and the “Population Pyknosed Nuclei (%)” value [1, 7] was 5%. The “Population Tubulin-Different-Phenotype (%)” value [1, 7] was 7%, the “Total Cell Count” value [1, 7] was 1603 and the “Population Apoptotic (%)” value [1, 8] was 17%. The “Population Fragmented Nuclei (%)” value [1, 8] was 14%, the “Population Healthy Nuclei (%)” value [1, 8] was 67% and the “Population Hoechst High Intensity Objects (%)” value [1, 8] was 10%. The “Population Membrane Permeable-Phenotype (%)” value [1, 8] was 16%, the “Population Mitochondria Different-Phenotype (%)” value [1, 8] was 12% and the “Population Mitotic Cells (%)” value [1, 8] was 82%. The “Population Normal (%)” value [1, 8] was 89%, the “Population Pyknosed Nuclei (%)” value [1, 8] was 18% and the “Population Tubulin-Different-Phenotype (%)” value [1, 8] was 48%. The “Total Cell Count” value [1, 8] was 613, the “Population Apoptotic (%)” value [1, 9] was 8% and the “Population Fragmented Nuclei (%)” value [1, 9] was 17%. The “Population Healthy Nuclei (%)” value [1, 9] was 77%, the “Population Hoechst High Intensity Objects (%)” value [1, 9] was 3% and the “Population Membrane Permeable-Phenotype (%)” value [1, 9] was 28%. The “Population Mitochondria Different-Phenotype (%)” value [1, 9] was 4%, the “Population Mitotic Cells (%)” value [1, 9] was 91% and the “Population Normal (%)” value [1, 9] was 96%. The “Population Pyknosed Nuclei (%)” value [1, 9] was 4%, the “Population Tubulin-Different-Phenotype (%)” value [1, 9] was 68% and the “Total Cell Count” value [1, 9] was 2065. The “Population Apoptotic (%)” value [1, 10] was 18%, the “Population Fragmented Nuclei (%)” value [1, 10] was 11% and the “Population Healthy Nuclei (%)” value [1, 10] was 77%. The “Population Hoechst High Intensity Objects (%)” value [1, 10] was 5%, the “Population Membrane Permeable-Phenotype (%)” value [1, 10] was 8% and the “Population Mitochondria Different-Phenotype (%)” value [1, 10] was 4%. The “Population Mitotic Cells (%)” value [1, 10] was 81%, the “Population Normal (%)” value [1, 10] was 94% and the “Population Pyknosed Nuclei (%)” value [1, 10] was 10%. For the same compound, the “Population Tubulin-Different-Phenotype (%)” value [1, 10] was 7%, the “Total Cell Count” value [1, 10] was 587 and the “Population Apoptotic (%)” value [1, 11] was 3%. For the same compound, the “Population Fragmented Nuclei (%)” value [1, 11] was 29%, the “Population Healthy Nuclei (%)” value [1, 11] was 68% and the “Population Hoechst High Intensity Objects (%)” value [1, 11] was 3%. The “Population Membrane Permeable-Phenotype (%)” value [1, 11] was 5%, the “Population Mitochondria Different-Phenotype (%)” value [1, 11] was 1% and the “Population Mitotic Cells (%)” value [1, 11] was 96%. For the same compound, the “Population Normal (%)” value [1, 11] was 96%, the “Population Pyknosed Nuclei (%)” value [1, 11] was 2% and the “Total Cell Count” value [1, 11] was 2772. For the same compound, the “Growth Rate” value [2, 12] was 0, the “Growth Rate” value [2, 13] was 0 and the “Growth Rate” value [2, 14] was 0. For the same compound, the “Growth Rate” value [2, 15] was 0, the “Growth Rate” value [3, 12] was 0 and the “Growth Rate” value [3, 13] was 0. The “Growth Rate” value [3, 14] was 0, the “Growth Rate” value ([3]; 18 h, replicate number 2, timepoint 18 hours) was 1 and the “Growth Rate” value [3, 15] was 1.
